Calls of active or inactive are those of the source. No cut-off for these calls is given here.

Data on 1 compound can be found in ChEMBL document CHEMBL4052637, “Discovery and Characterization of R/S-N-3-Cyanophenyl-N'-(6-tert-butoxycarbonylamino-3,4-dihydro-2,2-dimethyl-2H-1-benzopyran-4-yl)urea, a New Histone Deacetylase Class III Inhibitor Exerting Antiproliferative Activity against Cancer Cell Lines” (J Med Chem, 2017).

The subject of one assay is Hs 683. In words: Cytostatic activity against human Hs683 cells at 10 uM after 72 hrs by quantitative videomicroscopy relative to control. It counts as functional. In a few lines: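 Cells were grown in 25 cm2 flasks, and phase-contrast images were recorded every 4 min over 72 h, in triplicate. Global growth is cell count on the last image divided by cell count on the first, at 24, 48 and 72 h. The GGR index is treated GG divided by control GG.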

The target in assay [1] is T1, NAD-dependent protein deacetylase sirtuin-2 (Homo sapiens, UniProt Q8IXJ6).
T1 sequence (Q8IXJ6 whole entry): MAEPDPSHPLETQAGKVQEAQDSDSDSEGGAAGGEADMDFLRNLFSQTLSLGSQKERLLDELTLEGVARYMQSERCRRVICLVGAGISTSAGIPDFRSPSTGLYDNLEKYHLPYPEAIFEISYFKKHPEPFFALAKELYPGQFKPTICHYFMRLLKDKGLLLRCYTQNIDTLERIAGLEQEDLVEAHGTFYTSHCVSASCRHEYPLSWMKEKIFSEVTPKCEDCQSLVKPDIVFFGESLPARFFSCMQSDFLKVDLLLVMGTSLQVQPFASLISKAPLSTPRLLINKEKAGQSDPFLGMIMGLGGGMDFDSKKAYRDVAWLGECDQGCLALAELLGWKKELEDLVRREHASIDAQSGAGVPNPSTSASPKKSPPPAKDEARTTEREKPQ
In words: Inhibition of N-terminal His-tagged recombinant human SIRT-2 expressed in Escherichia coli using Fluor-de-Lys-SIRT1 as substrate after 15 mins by fluorescence assay.

Another assay has as its system HOP-62. In words: Growth inhibition of human HOP62 cells after 48 hrs by SRB assay. To be noted: HOP-62, 48 h. It counts as functional. For orientation: The SRB assay estimates cell density from bound dye.
For assay [2], the target named is T2, NAD-dependent protein deacetylase sirtuin-1 (Homo sapiens) (UniProt Q96EB6).
T2 sequence (whole entry): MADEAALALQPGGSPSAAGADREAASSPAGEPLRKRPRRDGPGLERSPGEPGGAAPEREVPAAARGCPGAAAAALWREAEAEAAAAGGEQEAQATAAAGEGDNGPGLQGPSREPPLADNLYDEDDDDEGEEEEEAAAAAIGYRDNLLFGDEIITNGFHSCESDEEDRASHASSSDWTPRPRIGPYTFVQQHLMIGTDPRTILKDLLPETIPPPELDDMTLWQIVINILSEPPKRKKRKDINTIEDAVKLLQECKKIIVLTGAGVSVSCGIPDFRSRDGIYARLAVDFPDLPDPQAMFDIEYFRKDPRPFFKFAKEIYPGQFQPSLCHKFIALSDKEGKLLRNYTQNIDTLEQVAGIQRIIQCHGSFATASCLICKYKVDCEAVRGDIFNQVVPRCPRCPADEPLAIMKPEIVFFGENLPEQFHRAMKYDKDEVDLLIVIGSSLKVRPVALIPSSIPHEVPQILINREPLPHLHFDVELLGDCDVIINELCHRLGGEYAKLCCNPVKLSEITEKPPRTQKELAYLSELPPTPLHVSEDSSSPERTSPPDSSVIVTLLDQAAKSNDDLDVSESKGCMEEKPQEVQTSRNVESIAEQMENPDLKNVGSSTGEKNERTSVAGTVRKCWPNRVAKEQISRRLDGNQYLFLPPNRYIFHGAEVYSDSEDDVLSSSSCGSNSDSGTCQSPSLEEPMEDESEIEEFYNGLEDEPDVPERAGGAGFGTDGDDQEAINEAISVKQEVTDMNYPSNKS
In words: Inhibition of SIRT1 in human Hs683 cells assessed as increase of histone H3K56 acetylation at 10 to 25 after 8 to 24 hrs by Western blotting method. It counts as cell-based. The procedure, abridged: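 Cells treated with the compound, then histone H3K56 acetylation assessed by Western blot on histone extracts; histone H1 or Coomassie staining as loading control.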
On the technique in general: In western blotting, separated proteins are transferred to a membrane and probed.

The target in assay [3] is Histone deacetylase 1 (Homo sapiens) (UniProt Q13547). In words: Inhibition of His-tagged recombinant human HDAC1 expressed in baculovirus expression system at 0.1 to 100 uM using Fluor-de-Lys-SIRT1 as substrate after 15 mins by fluorescence assay.
The test system of a further assay is SNB-19. In words: Growth inhibition of human SNB19 cells after 48 hrs by SRB assay. The following applies: SNB-19, 48 h. It counts as functional.
Assay [4] can be described thus: Potency index, ratio of EX-527 IC50 to test compound IC50 for human U373 cells. In kind it is functional, U-373MG ATCC.
Another assay concerns SF-268. In words: Growth inhibition of human SF268 cells after 48 hrs by SRB assay. In kind it is functional. To be noted: SF-268, 48 h.
The subject of a further assay is SNB-75. In words: Growth inhibition of human SNB75 cells after 48 hrs by SRB assay. It counts as functional. The following applies: SNB-75, 48 h.
In assay [5] the target is Histone deacetylase 3 (Homo sapiens) (UniProt O15379). In words: Inhibition of His-tagged recombinant human HDAC3 expressed in baculovirus infected insect cells at 0.1 to 100 uM using Fluor-de-Lys-SIRT1 as substrate after 15 mins by fluorescence assay.
For another assay, the system named is NCI-H23. In words: Growth inhibition of human NCI-H23 cells after 48 hrs by SRB assay. It counts as functional. The following applies: NCI-H23, 48 h.
The subject of the next assay is NCI-H522. In words: Growth inhibition of human NCI-H522 cells after 48 hrs by SRB assay. In kind it is functional. To be noted: NCI-H522, 48 h.
The subject of another assay is KM12. In words: Growth inhibition of human KM12 cells after 48 hrs by SRB assay. It counts as functional. To be noted: KM12, 48 h.
The subject of another assay is SW-620. In words: Growth inhibition of human SW620 cells after 48 hrs by SRB assay. In kind it is functional. To be noted: SW-620, 48 h.
A further assay concerns HOP-92. In words: Growth inhibition of human HOP92 cells after 48 hrs by SRB assay. In kind it is functional. The following applies: HOP-92, 48 h.
For assay [6], the target named is T3, NAD-dependent protein deacetylase sirtuin-1 (Homo sapiens, UniProt Q96EB6).
T3 sequence (Q96EB6 whole entry): T2 sequence (whole entry)
In words: Inhibition of N-terminal His-tagged recombinant human SIRT-1 expressed in Escherichia coli using Fluor-de-Lys-SIRT1 as substrate after 15 mins by fluorescence assay.

In the next assay the test system is KBC1. In words: Antiproliferative activity against human KBC1 cells overexpressing ABCB1 after 72 hrs by MTT assay. It counts as functional, cell-based. The procedure, abridged:
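MTT assay: cells in RPMI 1640 with 10% heat-inactivated FCS at 37 °C and 5% CO2 were seeded 24 h before treatment. They were exposed 72 h to compound at 0.01–100 μM, with DMSO as solvent.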

In a further assay the test system is SK-MEL-5. In words: Growth inhibition of human SK-MEL-5 cells after 48 hrs by SRB assay. It counts as functional. To be noted: SK-MEL-5, 48 h.
The target in assay [7] is T2, NAD-dependent protein deacetylase sirtuin-1 (Homo sapiens). In words: Inhibition of SIRT1 in human U373 cells assessed as increase of histone H4 acetylation after 8 hrs by Western blotting method. In kind it is cell-based.
Assay [8] has as its target Polyamine deacetylase HDAC10 (Homo sapiens) (UniProt Q969S8). In words: Inhibition of C-terminal His-tagged recombinant human HDAC10 expressed in baculovirus infected insect Sf9 cells at 0.1 to 100 uM using Fluor-de-Lys-SIRT1 as substrate after 15 mins by fluorescence assay.
The next assay deals with U-373MG ATCC. In words: Inhibition of 3D tumor-like growth of human U373 cells assessed as decrease in ATP level at 5 to 10 uM treated for 24 hrs measured after 96 hrs by CellTiter-Glo assay. It counts as functional, cell-based.

Chain of Polyamine deacetylase HDAC10 (Homo sapiens) (Q969S8 whole entry): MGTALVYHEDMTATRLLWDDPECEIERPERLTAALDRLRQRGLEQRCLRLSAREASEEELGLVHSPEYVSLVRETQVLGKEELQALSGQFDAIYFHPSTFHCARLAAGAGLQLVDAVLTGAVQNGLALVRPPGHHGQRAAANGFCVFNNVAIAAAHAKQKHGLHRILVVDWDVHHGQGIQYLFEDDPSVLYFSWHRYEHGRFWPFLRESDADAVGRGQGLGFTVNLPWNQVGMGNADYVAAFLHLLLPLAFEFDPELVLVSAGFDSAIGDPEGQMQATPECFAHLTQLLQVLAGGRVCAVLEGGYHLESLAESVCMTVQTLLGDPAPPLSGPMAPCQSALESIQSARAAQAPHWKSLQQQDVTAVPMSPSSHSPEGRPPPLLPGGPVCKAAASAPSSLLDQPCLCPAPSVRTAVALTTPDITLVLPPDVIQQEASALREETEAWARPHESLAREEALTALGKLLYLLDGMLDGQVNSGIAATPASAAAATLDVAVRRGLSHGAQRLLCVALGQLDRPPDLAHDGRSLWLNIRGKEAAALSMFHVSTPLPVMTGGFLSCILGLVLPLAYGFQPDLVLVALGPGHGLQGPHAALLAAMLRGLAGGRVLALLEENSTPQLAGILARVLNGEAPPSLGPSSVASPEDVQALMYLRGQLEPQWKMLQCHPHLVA
Chain of Histone deacetylase 3 (Homo sapiens) (O15379 whole entry): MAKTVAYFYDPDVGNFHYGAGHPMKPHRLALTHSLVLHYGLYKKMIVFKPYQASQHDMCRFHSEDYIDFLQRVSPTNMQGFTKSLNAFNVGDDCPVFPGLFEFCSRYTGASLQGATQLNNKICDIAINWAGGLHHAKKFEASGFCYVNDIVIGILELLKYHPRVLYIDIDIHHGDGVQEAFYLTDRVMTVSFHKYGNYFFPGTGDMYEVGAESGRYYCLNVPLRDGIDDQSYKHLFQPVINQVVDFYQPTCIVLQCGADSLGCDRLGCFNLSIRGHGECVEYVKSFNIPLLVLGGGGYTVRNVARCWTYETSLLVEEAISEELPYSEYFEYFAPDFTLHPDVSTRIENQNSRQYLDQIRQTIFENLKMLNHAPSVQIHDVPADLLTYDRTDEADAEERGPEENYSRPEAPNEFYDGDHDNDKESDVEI
Chain of Histone deacetylase 1 (Homo sapiens) (Q13547 whole entry): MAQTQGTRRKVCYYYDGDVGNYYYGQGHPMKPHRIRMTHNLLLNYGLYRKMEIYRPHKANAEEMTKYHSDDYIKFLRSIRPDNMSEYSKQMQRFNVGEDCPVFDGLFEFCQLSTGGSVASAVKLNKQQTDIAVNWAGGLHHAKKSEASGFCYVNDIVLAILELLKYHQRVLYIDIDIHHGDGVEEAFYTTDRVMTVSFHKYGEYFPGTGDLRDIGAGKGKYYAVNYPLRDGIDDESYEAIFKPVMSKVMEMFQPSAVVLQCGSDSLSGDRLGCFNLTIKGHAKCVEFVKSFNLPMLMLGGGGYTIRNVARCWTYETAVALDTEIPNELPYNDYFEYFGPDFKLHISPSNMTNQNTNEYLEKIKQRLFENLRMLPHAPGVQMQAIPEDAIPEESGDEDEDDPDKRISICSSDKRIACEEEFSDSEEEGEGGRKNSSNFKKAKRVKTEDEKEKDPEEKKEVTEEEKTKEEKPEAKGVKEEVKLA

In general, IC50 refers to the concentration that inhibits the measured activity by half. The term GI50 denotes the concentration at which growth is held to half of that of the control. Higher therefore signals lower sensitivity of the cells. Turning to `CC(C)(C)OC(=O)Nc1ccc2c(c1)C(NC(=O)Nc1cccc(C#N)c1)CC(C)(C)O2` (stereo unspecified), in the assay on Hs 683, the Activity result is listed as “>=50%”. Also, the IC50 in assay [1] is 4.2 µM; in assay [6], 6.2 µM. Besides, the concentration for 50% growth inhibition (GI50) was 5.01 µM in the assay with HOP-62; 3.72 µM in the assay with SNB-19; 5.01 µM in the assay on SF-268; 5.89 µM in the assay on SNB-75; 1.12 µM with NCI-H23; 3.24 µM in the assay with NCI-H522. The GI50 was 4.07 µM with KM12, 3.8 µM in the assay on SW-620, 0.776 µM in the assay on HOP-92 and 0.427 µM in the assay with SK-MEL-5. Also, the inhibition entry (in assay [2]; with U-373MG ATCC) was “Active” throughout. The inhibition result in assay [3], in assay [5] and in [8] was “inactive” in each case. Moreover, the “Ratio IC50” value in assay [4] is 20. Also, the result with KBC1 was Active. Further, the inhibition result in [7] was “Dose-dependent effect”.
